About 1,300 (0.45%) of roughly 290,000 compounds were called active. For the sample, actives were picked, then their nearest neighbours and some compounds at random. Values without a mark were called inactive.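 The calls were made as follows: active = inhibition above the mean plus 3 SD of all compounds in the same screening run (cut at about 4.5% in these data); inactive = the rest.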

The test deals with metallo-beta-lactamase IMP-1 (Pseudomonas aeruginosa). The test can be described thus: IMP-1 metallo-beta-lactamase inhibitors, primary screen, biochemical, epi-absorbance readout, Pseudomonas aeruginosa enzyme (AID 1556).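 Also: 0% = IMP-1 with DMSO and 100% = DMSO wells lacking enzyme.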 The following applies: purified IMP-1, nitrocefin hydrolysis, epi-absorbance fluorescence; at 5.6 µM; active compounds read high. The essentials:
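Material – recombinant IMP-1 enzyme, purified · Amount – IMP-1 0.2 nM before substrate addition · Medium – HEPES buffer pH 7.1 with ZnSO4 and Brij 35 · Timing – 25 °C, 15 min preincubation, 25 min reaction · Measured by – plate fluorescence quenching by hydrolysis product, ex 480/em 530 nm · Read-out – percent enzyme inhibition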
By inhibition is commonly meant the change of the read-out against control, counted positive when it falls. As for `COc1ccc(C(O)(C2CCCCC2)C(CN2CCCC2)c2ccccc2)cc1` (centres undefined), the inhibition is -0.93%. Under `CCOC(=O)CC1C(=O)NCCN1c1nc2c(C)cccn2c(=O)c1/C=C1\SC(=S)N(C(C)CC)C1=O` (centres undefined) stands -2.03%; under `COc1ccc(N2CCN(S(=O)(=O)c3ccc4c(c3)N(C(C)=O)CCO4)CC2)cc1`, -2.08%; under `C=CCNC(=S)/N=c1/ccccn1Cc1ccccc1`, 16.2% (active). Under `Cc1ccnc(NC(=O)CCNS(=O)(=O)c2ccc(C)c(C)c2)c1` stands -3.48%; under `c1ccc(-c2nccc(-c3ccc(-n4cnc5ccccc54)cc3)n2)nc1`, 15.8% (active); under `COc1ccc(C(CC(=O)c2ccccc2)S(=O)(=O)c2ccccc2)cc1` (centres undefined), -1.87%.

For `CCn1cc(CN2CCC(n3nccc3NC(=O)CCCc3ccccc3)CC2)c(C)n1`, the inhibition was -2.27%. As to `COc1ccc(C(=O)Nc2ccc(-n3nncc3C(C)(C)C)cc2)cc1`, the inhibition was -2.83%. In the case of `Cc1cccc(C2=N/C(=C/c3cccs3)C(=O)O2)c1` it was -0.41%.

Regarding `O=C(CNC(=O)c1ccccc1F)c1ccc(Br)cc1`, the inhibition was -2.02%. As to `COc1cccc(CSc2nc3nc(C)cc(C)n3n2)c1`, the inhibition was -1.34%. As for `COc1ccc2cc(-c3[nH]ncc3CNCCn3nc(C)cc3C)ccc2c1`, the inhibition is -2.54%. For the molecule `O=C(Nc1cccc(-c2nc3ccccc3[nH]2)c1)c1ccc(C(=O)Nc2cccc(-c3nc4ccccc4[nH]3)c2)cc1`, the inhibition is 4.99% (active).

Regarding `CCCc1cc(=O)oc2c(C)c(OCC(=O)N3CCC(C(=O)O)CC3)ccc12`, the inhibition is -2.1%. In the case of `CC(NC(=O)COc1ccc(-c2ccccc2)cc1)C1CCCO1` (centres undefined) it was -0.53%; in that of `Cc1cccc(C)c1NC(=O)N1CC=C(n2c(=O)[nH]c3ccccc32)CC1`, -4.93%; in that of `O=C(Nc1ccc([N+](=O)[O-])cc1)C1CC12CCC2` (centres undefined), -0.64%. Consider `CCn1c(SCC(=O)Nc2ccc(C)cc2)nc2nc3c(cc2c1=O)CCCC3`, for which the inhibition was -2.99%.

As for `CCOc1ccc(-n2c(SCC(=O)Nc3ccc(OC)cc3)nc3sc4c(c3c2=O)CCN(C)C4)cc1`, the inhibition was 7.22% (active).

For `COc1cc(-c2cc(C(=O)OCC(=O)Nc3ccc4c(c3)OCO4)c3ccccc3n2)cc(OC)c1OC`, the inhibition is -2.57%. With `O=C1c2ccccc2C(=O)N1c1cccc2ccccc12`, the inhibition was -2.06%.

As for `Cc1cc(C)c2c3c(sc2n1)C(c1ccccc1)C(C#N)=C(N)O3` (centres undefined), the inhibition was -3.3%. Regarding `Cc1cc2nc3c(=O)n(Cc4ccccc4)c(=O)[nH]c3nc2cc1N`, the inhibition is 9.26% (active). For `CCCCc1ccc(NC(=O)NCc2cccnc2)cc1`, the inhibition was -2.87%. For the molecule `CCOC(=O)c1cnc(SCC(=O)Nc2cccc(OC)c2)nc1N`, the inhibition is -1.9%. Regarding `COC(=O)c1nc(NC(=O)c2ccc(Cl)cc2)n[nH]1`, the inhibition is 7.73% (active). Regarding `CC(=O)Nc1ccc(S(=O)(=O)N2CCSCC2)cc1`, the inhibition is -4.96%. With `Cc1cc(-c2ccc(C)c(S(=O)(=O)NC(C)Cc3ccco3)c2)on1` (centres undefined), the inhibition was -1.25%. On to `CC(=O)NC1=NC(=O)CS1`, for which the inhibition is 12.7% (active). For the molecule `Cc1ccc(C2C3=C(Nc4[nH]n(-c5ccccc5)c(=O)c42)c2ccccc2C3=O)cc1` (centres undefined), the inhibition is -5.01%.

On to `O=C(N/N=C/c1cc(Cl)cc([N+](=O)[O-])c1O)C(O)(c1ccccc1)c1ccccc1`, for which the inhibition is -3.33%. Take `Cc1cc(Cl)ccc1OCCCC(=O)Nc1cccc(-n2cnnn2)c1`: the inhibition is -1.81%. As for `O=[N+]([O-])c1ccc(N2CCN(c3ccc(F)cc3)CC2)cn1`, the inhibition was -0.39%.

For `O=C(CN1CCN(c2ccc(O)cc2)CC1)Nc1ccc(-c2ccccc2)cc1`, the inhibition was -3.22%.

For `O=C(Nc1ccnn1C1CCN(C/C=C/c2ccc(F)cc2)CC1)C1CCCC1`, the inhibition is 0.74%. In the case of `Cc1ccccc1NC(=O)CN1C(=O)N/C(=C\c2cccn2-c2cccc(C(=O)O)c2)C1=O`, the inhibition is -2.07%. For the molecule `CCN(Cc1ccccc1)C(=O)CCS(=O)(=O)c1ccc2c(c1)oc(=O)n2C`, the inhibition was -3.48%. As for `Cc1cc2occ(CC(=O)NNC(=O)c3ccccc3F)c2cc1C`, the inhibition was 7.82% (active). Consider `Cc1cc(F)ccc1S(=O)(=O)N1CCCOC1CNC(=O)C(=O)NCCC1=CCCCC1` (centres undefined), for which the inhibition was -1.85%. Take `Nc1ccc2nc3c(=O)[nH]c(=S)[nH]c3nc2c1`: the inhibition was 26.7% (active).

In the case of `CCOC(=O)CCc1c(C)c2ccc(OCc3nn[nH]n3)c(C)c2oc1=O`, the inhibition is -1.75%. Take `Cc1ccc(CNC(=O)C2CCN(S(=O)(=O)c3ccc4nc5c(c(C(=O)O)c4c3)CC(C)CC5)CC2)cc1` (centres undefined): the inhibition was 5.35% (active). Under `COc1ccc(Br)cc1/C=N/n1c(C)nnc1C` stands -3.22%; under `Nc1nc(-c2ccccc2)cc(-c2ccccc2)n1`, -4.04%; under `Cc1ccc(-n2ncc3c2CC(C)(C)CC3NC(=O)CCc2cnn(C)c2)cc1` (centres undefined), -2.72%. Under `CCN(CC(=O)Nc1ccc(S(=O)(=O)N2CCCC2)cc1)CC(=O)Nc1cccc(OC)c1` stands 13% (active).

Consider `CC1(C)CC(=O)CC2(C1)NCC(c1ccccc1Cl)c1c2[nH]c2ccccc12` (centres undefined), for which the inhibition is -5.43%. `CCOC(=O)c1csc(NC(=O)Nc2cccc(OC)c2)n1`: the inhibition is 15.1% (active). As to `CC(=O)Nc1ccc(S(=O)(=O)N(C)c2nc3ccccc3nc2Cl)cc1`, the inhibition is -0.55%. `N#Cc1cccc(CN2CCC(=O)N(CCO)CC2)c1`: the inhibition was -1.5%.

Turning to `CCCCC(=O)Nc1ccccc1N1CCN(c2ccc(F)cc2)CC1`, the inhibition is -3.05%. With `COc1ccc(C2=NS(=O)(=O)N(C)C(C(=O)N3CCCCC3)=C2)cc1`, the inhibition is -5.03%. As to `Cc1oc2c(F)c(F)c(F)c(F)c2c1S(=O)(=O)Nc1cccc(C(F)(F)F)c1`, the inhibition is -0.74%. As to `Cc1ccc(CN2CCC(n3nccc3NC(=O)CCCc3ccccc3)CC2)o1`, the inhibition is -1.11%. With `CCCSc1nc2sc3c(c2c(=O)n1-c1ccc(OC)cc1)CCN(C)C3`, the inhibition is -1.47%.

For `CCOC(=O)C1=C(c2ccc(OC)cc2)C(=O)c2ccccc2C1=O`, the inhibition was -1.49%.

Take `COC(=O)c1nc(NC(=O)c2ccc(F)cc2)n[nH]1`: the inhibition was -1.83%.

Regarding `COc1cccc(NC(=O)Cn2c3ccc(F)cc3c3nc4n(c(=O)c32)CCS4)c1`, the inhibition is 7.15% (active).

The record behind these values is PubChem BioAssay AID1556 (The Scripps Research Institute Molecular Screening Center, 2009).
